These results are taken from ChEMBL document CHEMBL1154144, “Semisynthesis and antiplasmodial activity of the quinoline alkaloid aurachin E” (J Nat Prod, 2008).

The subject of test [1] is Plasmodium berghei. The test is described as follows: Antimalarial activity against Plasmodium berghei infected in mice (Mus musculus).
The nature of test [2]: Inhibition of respiration in bovine heart submitochondrial particles assessed as NADH oxidation. Type of test: functional, Bos taurus.
A further test concerns L929. The test is described as follows: Cytotoxicity against mouse L929 cells after 5 days by MTT assay. As to conditions: L929, 120 h. Type of test: cell-based. In outline:
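L929 mouse fibroblasts were exposed to serial compound dilutions, and metabolic activity was read by MTT after 5 days.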

Test [3] concerns Plasmodium falciparum. Briefly: Antiplasmodial activity against Plasmodium falciparum D6 clone after 48 hrs. Type of test: functional, organism-based. As to conditions: D6, 48 h.
Test [4] concerns Plasmodium falciparum. Briefly: Antiplasmodial activity against Plasmodium falciparum W2 after 48 hrs. Type of test: functional, organism-based. As to conditions: W2, 48 h.
For test [5], the system named is Plasmodium berghei. The test is described as follows: Antimalarial activity against Plasmodium berghei infected in mice (Mus musculus) at 100 mg/kg. Type of test: functional.

SMILES strings stand for the structures. Converted amounts (≈) assume the structure as drawn. The source made the active and inactive calls. The rule behind the calls is not given here.

Consider `CCN(CC)CCCC(C)Nc1ccnc2cc(Cl)ccc12` (stereo not drawn) [CHLOROQUINE], for which, in the test with Plasmodium berghei [1], the ED90 came to 2.8 mg/kg. The values for the IC50 (in test [2]; in the test with L929) were more than 8.1 µg/mL and 14 µg/mL (≈ 43.8 µM), respectively.

On to `CC(C)=CCC/C(C)=C/CCC(C)(O)C1Cc2c(c(C)[n+]([O-])c3ccccc23)O1` (stereo not drawn) [AURACHIN A], for which the IC50 in the test with Plasmodium falciparum [3] was more than 12000 ng/mL; with Plasmodium falciparum [4], more than 12 µg/mL; in test [2], 0.028 µg/mL (≈ 0.0708 µM); with L929, 1.4 µg/mL (≈ 3.54 µM).

Turning to `CC(C)=CCC/C(C)=C/CC/C(C)=C/Cc1c(C)[nH]c2ccccc2c1=O` [AURACHIN D], the IC50 with Plasmodium falciparum [3] was found to be 250 ng/mL (≈ 0.688 µM); in the test on Plasmodium falciparum [4] it was 0.37 µg/mL (≈ 1.02 µM); in test [2], 0.018 µg/mL (≈ 0.0495 µM); in the test on L929 it was 1.3 µg/mL (≈ 3.58 µM).

`C[C@@H]1CC[C@H]2[C@@H](C)C(=O)O[C@@H]3O[C@@]4(C)CC[C@@H]1[C@]32OO4` [ARTEMISININ]: the IC50 in the test with Plasmodium falciparum [3] was 1.1 ng/mL (≈ 0.0039 µM); in the test on Plasmodium falciparum [4], 0.00043 µg/mL (≈ 0.00152 µM); in test [2], more than 8.1 µg/mL; in the test on L929 it was more than 40 µg/mL.

Turning to `CC(C)=CCC/C(C)=C/CC/C(C)=C/Cc1c(O)c(C)[n+]([O-])c2ccccc12` [AURACHIN B], the IC50 worked out at 78 ng/mL (≈ 0.206 µM) with Plasmodium falciparum [3], 0.036 µg/mL (≈ 0.0949 µM) in the test with Plasmodium falciparum [4], 0.014 µg/mL (≈ 0.0369 µM) in test [2] and 3.2 µg/mL (≈ 8.43 µM) in the test with L929.

Turning to `CC(C)=CCC/C(C)=C/CC/C(C)=C/Cc1c(C)n(O)c2ccccc2c1=O` [AURACHIN C], the IC50 with Plasmodium falciparum [3] is 0.9 ng/mL (≈ 0.00237 µM); in the test on Plasmodium falciparum [4] it was 0.026 µg/mL (≈ 0.0685 µM); in test [2], 0.016 µg/mL (≈ 0.0422 µM); in the test on L929 it was 1.8 µg/mL (≈ 4.74 µM).

On to `CC(C)=CCC/C(C)=C/CC/C(C)=C/Cc1c(C)n2c(=O)[nH]c3cccc(c1=O)c32` [AURACHIN E], for which the IC50 in the test with Plasmodium falciparum [3] is 0.4 ng/mL (≈ 0.000989 µM); with Plasmodium falciparum [4], 0.013 µg/mL (≈ 0.0321 µM); in test [2], 1.1 µg/mL (≈ 2.72 µM); with L929 it was 25 µg/mL (≈ 61.8 µM). Moreover, the result in the test with Plasmodium berghei [5] was inactive.
